In brackets after ≈: the same amount, converted by molar mass.
Columns and labels:
Bacillus subtilis [1] = assay: Antibacterial activity against Bacillus subtilis ATCC9372 assessed as bacterial growth inhibition incubated for 18 hrs by CLSI based broth microdilution method; assay type: functional
In short: (§1)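 CLSI broth microdilution. Log-phase bacteria in Mueller Hinton broth added to 2-fold serial dilutions spanning 128 to 0.25 or 2 to 0.004 µg/mL. Incubated aerobically for 18 h at 37 °C, then OD600 read. MIC is the lowest concentration giving ≥90% growth inhibition; three independent assays.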

Staphylococcus aureus [2] = assay: Antibacterial activity against Staphylococcus aureus ATCC29213 assessed as bacterial growth inhibition incubated for 18 hrs by CLSI based broth microdilution method; assay type: functional; in short: as §1
Staphylococcus aureus [3] = assay: Antibacterial activity against Staphylococcus aureus ATCC25923 assessed as bacterial growth inhibition incubated for 18 hrs by CLSI based broth microdilution method; assay type: functional; in short: as §1
Staphylococcus aureus [4] = assay: Induction of resistance in Staphylococcus aureus ATCC29213 assessed as fold increase in MIC at 0.5 times MIC after 18 passages incubated for 24 hrs by resistance development assay; assay type: functional
In short: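 Serial passage of S. aureus ATCC29213. Initial MIC was found by broth microdilution. Bacteria from the 0.5 × MIC tubes (duplicate) were diluted to about 5 × 10^5 CFU/mL and re-exposed to compound for 24 h at 35 °C, then fold increase in MIC was determined. Repeated for 18 passages, with norfloxacin as comparator.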

Bacillus subtilis [5] = assay: Antibacterial activity against Bacillus subtilis MG27 assessed as bacterial growth inhibition incubated for 18 hrs by CLSI based broth microdilution method; assay type: functional; in short: as §1
Bacillus subtilis [6] = assay: Antibacterial activity against Bacillus subtilis 618 assessed as bacterial growth inhibition incubated for 18 hrs by CLSI based broth microdilution method; assay type: functional; in short: as §1
Bacillus subtilis [7] = assay: Antibacterial activity against Bacillus subtilis BS01 assessed as bacterial growth inhibition incubated for 18 hrs by CLSI based broth microdilution method; assay type: functional; in short: as §1
[8] = Cytotoxicity against African green monkey Vero cells assessed as reduction in cell viability incubated for 72 hrs by alamar blue staining based assay; assay type: toxicity; conditions: chlorocebus sabaeus
In short: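 Vero cells seeded at about 2 × 10^3 per well, 37 °C, 5% CO2. Compound added after 24 h and incubated 72 h. AlamarBlue (1:10 v/v) then added for 3 h in the dark, read at Ex/Em 560/590 nm. CC50 is the lowest concentration causing 50% loss of viability.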

[9] = Selectivity index, ratio of CC50 for African green monkey Vero cells to MIC for Bacillus subtilis ATCC9372; assay type: toxicity, cell-based; conditions: read-out: Selectivity Index
In short: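 CC50 in Vero cells (72 h Alamar blue) divided by broth microdilution MIC against B. subtilis ATCC9372.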

[10] = Metabolic stability in human liver microsomes assessed as half life preincubated for 5 mins followed by NADPH addition measured upto 45 mins by LC/MS analysis; assay type: ADME, Microsome; conditions: time < 50 min
In short: (§2)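 Liver microsomes at 0.75 mg/mL final protein, with test article and NADPH regeneration system (6 mM) in 100 mM phosphate buffer, pH 7.4. Preincubated 5 min at 37 °C, then started with NADPH. Quenched with acetonitrile containing internal standard at 5, 15, 30 and 45 min, centrifuged, and percent remaining measured by LC/MS. Ketanserin served as reference.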

[11] = Metabolic stability in rat liver microsomes assessed as half life preincubated for 5 mins followed by NADPH addition measured upto 45 mins by LC/MS analysis; assay type: ADME, Microsome; conditions: time < 50 min; in short: as §2
[12] = Metabolic stability in mouse liver microsomes assessed as half life preincubated for 5 mins followed by NADPH addition measured upto 45 mins by LC/MS analysis; assay type: ADME, Microsome; conditions: time < 50 min; in short: as §2
[13] = Metabolic stability in human liver microsomes assessed as intrinsic clearance preincubated for 5 mins followed by NADPH addition measured upto 45 mins by LC/MS analysis; assay type: ADME, Microsome; conditions: time < 50 min, read-out: CLH; in short: as §2
[14] = Metabolic stability in rat liver microsomes assessed as intrinsic clearance preincubated for 5 mins followed by NADPH addition measured upto 45 mins by LC/MS analysis; assay type: ADME, Microsome; conditions: time < 50 min, read-out: CLH; in short: as §2
[15] = Metabolic stability in mouse liver microsomes assessed as intrinsic clearance preincubated for 5 mins followed by NADPH addition measured upto 45 mins by LC/MS analysis; assay type: ADME, Microsome; conditions: time < 50 min, read-out: CLH; in short: as §2

## NC(=O)c1c(F)ccc(OCc2cccc(-c3ccc(C(F)(F)F)c(Cl)c3)c2)c1F
Bacillus subtilis [1]
  MIC: > 128 µg/mL
Staphylococcus aureus [2]
  MIC: > 128 µg/mL
Staphylococcus aureus [3]
  MIC: > 128 µg/mL

## NC(=O)c1c(F)ccc(OCc2cccc(-c3ccc(Cl)cc3)c2)c1F
Bacillus subtilis [1]
  MIC: 0.063 µg/mL (≈ 0.169 µM)
Staphylococcus aureus [2]
  MIC: 0.25 µg/mL (≈ 0.669 µM)
Staphylococcus aureus [3]
  MIC: 0.25 µg/mL (≈ 0.669 µM)

## CC(C)(C)c1ccc(-c2cccc(COc3ccc(F)c(C(N)=O)c3F)c2)cc1
Bacillus subtilis [1]
  MIC: 2 µg/mL (≈ 5.06 µM)
Staphylococcus aureus [2]
  MIC: > 128 µg/mL
Staphylococcus aureus [3]
  MIC: > 128 µg/mL

## CCn1cc(C(=O)O)c(=O)c2cc(F)c(N3CCNCC3)cc21 [NORFLOXACIN]
Staphylococcus aureus [4]
  fold change (FC): 128

## COc1cc(C(F)(F)F)ccc1-c1cccc(COc2ccc(F)c(C(N)=O)c2F)c1
Bacillus subtilis [1]
  MIC: 0.063 µg/mL (≈ 0.144 µM)
Staphylococcus aureus [2]
  MIC: 1 µg/mL (≈ 2.29 µM)
Staphylococcus aureus [3]
  MIC: 1 µg/mL (≈ 2.29 µM)

## NC(=O)c1c(F)ccc(OCc2cccc(-c3ccc(Cl)cc3Cl)c2)c1F
Bacillus subtilis [1]
  MIC: 0.031 µg/mL (≈ 0.0759 µM)
Staphylococcus aureus [2]
  MIC: 0.25 µg/mL (≈ 0.612 µM)
Staphylococcus aureus [3]
  MIC: 0.25 µg/mL (≈ 0.612 µM)

## Cc1cc(Cl)ccc1-c1cccc(C(CO)Oc2ccc(F)c(C(N)=O)c2F)c1 (configuration not stated)
Bacillus subtilis [1]
  MIC: 0.125 µg/mL (≈ 0.299 µM)
Staphylococcus aureus [2]
  MIC: 1 µg/mL (≈ 2.39 µM)
Staphylococcus aureus [3]
  MIC: 1 µg/mL (≈ 2.39 µM)

## NC(=O)c1c(F)ccc(OCc2ccccc2)c1F
Bacillus subtilis [1]
  MIC: 16 µg/mL (≈ 60.8 µM)
Staphylococcus aureus [2]
  MIC: 64 µg/mL (≈ 243 µM)
Staphylococcus aureus [3]
  MIC: 32 µg/mL (≈ 122 µM)

## N#Cc1ccc(-c2cccc(COc3ccc(F)c(C(N)=O)c3F)c2)cc1
Bacillus subtilis [1]
  MIC: > 128 µg/mL
Staphylococcus aureus [2]
  MIC: > 128 µg/mL
Staphylococcus aureus [3]
  MIC: > 128 µg/mL

## Cc1cc(C(F)(F)F)ccc1-c1cccc(COc2ccc(F)c(C(N)=O)c2F)c1
Bacillus subtilis [1]
  MIC: 0.031 µg/mL (≈ 0.0736 µM)
Staphylococcus aureus [2]
  MIC: 0.25 µg/mL (≈ 0.593 µM)
Staphylococcus aureus [3]
  MIC: 0.25 µg/mL (≈ 0.593 µM)
Bacillus subtilis [5]
  MIC: 0.063 µg/mL (≈ 0.15 µM)
Bacillus subtilis [6]
  MIC: 0.031 µg/mL (≈ 0.0736 µM)
Bacillus subtilis [7]
  MIC: 0.016 µg/mL (≈ 0.038 µM)
[8]
  CC50 at 72 h: > 20 µg/mL
[9]
  selectivity ratio: > 1250

## COc1ccc(-c2cccc(COc3ccc(F)c(C(N)=O)c3F)c2)cc1
Bacillus subtilis [1]
  MIC: 0.25 µg/mL (≈ 0.677 µM)
Staphylococcus aureus [2]
  MIC: 2 µg/mL (≈ 5.41 µM)
Staphylococcus aureus [3]
  MIC: 1 µg/mL (≈ 2.71 µM)

## O=C(c1ccc(F)cc1)C1CCN(CCn2c(=O)[nH]c3ccccc3c2=O)CC1 [KETANSERIN]
[10]
  half-life: 30.4 min
[11]
  half-life: 14.5 min
[12]
  half-life: 8.57 min
[13]
  CLint scaled: 57.1 mL/min/kg
[14]
  CLint scaled: 171 mL/min/kg
[15]
  CLint scaled: 637 mL/min/kg

## NC(=O)c1c(F)ccc(OCc2cccc(-c3ccccc3)c2)c1F
Bacillus subtilis [1]
  MIC: 0.5 µg/mL (≈ 1.47 µM)
Staphylococcus aureus [2]
  MIC: 2 µg/mL (≈ 5.89 µM)
Staphylococcus aureus [3]
  MIC: 2 µg/mL (≈ 5.89 µM)

## NC(=O)c1c(F)ccc(OCc2cccc(-c3ccc(C(F)(F)F)c(F)c3)c2)c1F
Bacillus subtilis [1]
  MIC: > 128 µg/mL
Staphylococcus aureus [2]
  MIC: > 128 µg/mL
Staphylococcus aureus [3]
  MIC: > 128 µg/mL

## CCc1ccc(-c2cccc(COc3ccc(F)c(C(N)=O)c3F)c2)cc1
Bacillus subtilis [1]
  MIC: 0.125 µg/mL (≈ 0.34 µM)
Staphylococcus aureus [2]
  MIC: 0.5 µg/mL (≈ 1.36 µM)
Staphylococcus aureus [3]
  MIC: 0.5 µg/mL (≈ 1.36 µM)

## Cc1ccc(-c2cccc(COc3ccc(F)c(C(N)=O)c3F)c2)cc1
Bacillus subtilis [1]
  MIC: 0.125 µg/mL (≈ 0.354 µM)
Staphylococcus aureus [2]
  MIC: 0.5 µg/mL (≈ 1.41 µM)
Staphylococcus aureus [3]
  MIC: 0.5 µg/mL (≈ 1.41 µM)

## NC(=O)c1c(F)ccc(OCc2nc3cc(Cl)cnc3s2)c1F
Bacillus subtilis [1]
  MIC: 0.5 µg/mL (≈ 1.41 µM)
Staphylococcus aureus [2]
  MIC: 1 µg/mL (≈ 2.81 µM)
Staphylococcus aureus [3]
  MIC: 1 µg/mL (≈ 2.81 µM)

— ChEMBL document CHEMBL5338714, “Design, synthesis and biological evaluation of biphenyl-benzamides as potent FtsZ inhibitors” (Eur J Med Chem, 2022)
